RGS4 block – inhibitors of human RGS4. HEK293 M3R/RGS4 inducible, Fluo-4 calcium flux; stronger effect = higher value; triggered by carbachol at its EC20. B-score at 10 µM. actives 0.45% (n = 310,000);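 active means B-score, a plate-corrected calcium signal, over three deviations above library mean, with baseline fluorescence within five deviations of library mean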;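 further: RGS4 expression induced by doxycycline in cells with stable M3 receptor; B-score is computed from the integrated fluorescence ratio over baseline after carbachol; higher B-score means a larger calcium signal and so more RGS4 inhibition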
Target sequence (P49798 whole entry, looked up): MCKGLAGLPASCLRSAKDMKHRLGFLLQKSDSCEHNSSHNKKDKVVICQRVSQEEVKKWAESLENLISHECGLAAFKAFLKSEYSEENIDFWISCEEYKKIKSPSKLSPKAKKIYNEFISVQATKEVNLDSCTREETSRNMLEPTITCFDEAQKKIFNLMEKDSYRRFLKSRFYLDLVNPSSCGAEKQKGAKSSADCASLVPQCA
MrgX1 allo act – allosterically activates human MrgX1 receptor signaling; B-score at 10 µM; actives 0.63% (n = 310,000); Q96LB2; MrgX1-HEK293, Fluo-4 calcium flux, FDSS; stronger effect = higher value;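 active means plate-corrected calcium response at least 3 library SD above typical, normal starting fluorescence, not activating the receptor alone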;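 further: compound read alongside a low EC10 to EC30 dose of BAM8-22 agonist; peak minus trough fluorescence over baseline measured at the second addition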
Target sequence (Q96LB2 whole entry, looked up): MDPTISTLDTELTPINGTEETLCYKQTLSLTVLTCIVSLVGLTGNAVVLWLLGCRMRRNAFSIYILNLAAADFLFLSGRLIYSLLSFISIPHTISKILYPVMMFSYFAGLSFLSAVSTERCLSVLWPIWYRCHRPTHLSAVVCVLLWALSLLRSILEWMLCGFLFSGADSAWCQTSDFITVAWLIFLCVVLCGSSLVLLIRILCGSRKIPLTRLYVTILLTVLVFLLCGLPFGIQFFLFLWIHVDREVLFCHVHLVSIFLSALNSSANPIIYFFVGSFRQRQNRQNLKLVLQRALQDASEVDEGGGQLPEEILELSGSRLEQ
RGS4 pot – RGS4 potentiation or activation; actives 0.92% (n = 310,000); HEK293 M3R/inducible RGS4, carbachol calcium flux Fluo4; stronger effect = lower value; B-score at 10 µM;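 active means B-score of the integrated calcium signal more than 4 SD below the library mean, with starting fluorescence not abnormally high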;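 further: negative B-score means reduced calcium response which marks RGS4 activation or potentiation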
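Material: Inducible-RGS4 HEK293 cells carrying M3 receptor; also added: carbachol at ECmax as muscarinic agonist stimulus; incubation: compound preincubation 20 min at room temperature before agonist; signal: Fluo4-AM (2 µM) calcium-flux fluorescence, kinetic read; measure: integrated calcium ratio converted to B score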
MrgX1 antag – blocks BAM8-22 activation of human MrgX1 receptor | Q96LB2 | MRGX1-HEK293 calcium flux, Fluo-4, BAM8-22 antagonism; stronger effect = lower value | B-score at 10 µM | actives 1.3% (n = 310,000) | AID 588676;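 active means calcium-response B-score plate-corrected more than 3 library SD below zero, starting fluorescence within 5 deviations, no agonist response on first addition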;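 further: peak minus trough fluorescence over baseline after final BAM8-22 challenge near maximal dose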
MrgX1 agonist – agonists of human MrgX1 receptor. actives 0.44% (n = 310,000). MrgX1-HEK293 cells, Fluo-4 calcium fluorescence, agonist mode; stronger effect = higher value. B-score at 10 µM. Q96LB2;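 active means calcium response B-score plate-corrected fluorescence ratio at least 3 library SD, with starting fluorescence B-score inside 5 SD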
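Test system: HEK293 cells stably expressing human MrgX1 receptor; amount: 15,000 cells per well; doses: compound delivered in addition one of three; times: overnight plating before 1 h dye loading; detection: Fluo-4 NW calcium-flux fluorescence, kinetic read; read-out basis: B-scored fluorescence response ratio; controls: positive and negative controls per plate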
MrgX1 PAM conf – human MrgX1 positive allosteric modulation, re-confirmation. shares compounds with MrgX1 allo act. MrgX1-HEK293, Fluo-4 calcium fluorescence, FDSS. activation (ratio percentage), % at 10 µM. actives 13% (n = 1,200);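 active means ratio at least 3 SD above the weak peptide control, stable starting fluorescence, no direct agonism earlier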;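 further: compound followed by low BAM8-22 agonist challenge near EC20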
HEK293 Ca flux – counter-screen for MrgX1 antagonists: effect in parental HEK293 cells; shares compounds with MrgX1 antag; Fluo-4 calcium fluorescence, FDSS; fluorescence ratio F(max-min)/F0 at 10 µM; actives 2% (n = 4,000); AID 624111;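 active means duplicate-averaged calcium fluorescence ratio at least three times the standard deviation of buffer wells, a nonspecific response in parental cells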
HEK293 Ca counter – activity in parental HEK293 cells without MrgX1. parental HEK293 calcium flux, Fluo-4 fluorescence ratio; stronger effect = higher value. shares compounds with MrgX1 antag. AID 624114. actives 0.4% (n = 4,000). fluorescence ratio F(max-min)/F0 at 10 µM;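 active means calcium fluorescence ratio, averaged over duplicates, at least 3 SD of the buffer-well ratio, meaning a nonspecific response in receptor-free cells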;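 further: untransfected parental HEK293 lacking MrgX1 used as counterscreen for MrgX1 allosteric activators; fluorescence change taken during the second addition on a kinetic imager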
HEK293 Ca cntr2 – counter-screen for MrgX1 activators: effect in parental HEK293 cells | fluorescence ratio F(max-min)/F0 at 10 µM | shares compounds with MrgX1 antag | Fluo-4 calcium fluorescence (FDSS); stronger effect = higher value | actives 8.7% (n = 4,000);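 active means calcium fluorescence ratio at least three times the spread of buffer wells, meaning a non-specific response in parental cells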
An asterisk follows results filed as active; i = inactive; nt = no result shown. The list is not random: actives were taken first. Their share in the collection is about 3.5%.

SMILES | RGS4 block | MrgX1 allo act | RGS4 pot | MrgX1 antag | MrgX1 agonist | MrgX1 PAM conf | HEK293 Ca flux | HEK293 Ca counter | HEK293 Ca cntr2
Nc1ccc2c(c1)Oc1ccccc1C=C2 | i | 12* | i | i | i | i | i | i | 46*
O=C(C1CC1)N1CCc2cc(Br)cc(S(=O)(=O)N3CCCCCC3)c21 | i | 11* | i | i | i | i | i | i | i
CCN1C(=NCCOC)N[C@@H](c2cccs2)C(C(=O)OC)=C1C | i | i | i | i | i | nt | nt | nt | nt
COc1ccc(OC)c(-n2c(-c3cccc(C)c3)n[nH]c2=S)c1 | i | i | i | i | i | nt | nt | nt | nt
O=C(CSc1ccc(-c2ccncc2)nn1)N1CCCC1 | i | 13* | i | i | i | i | i | i | i
COc1ccccc1CNC(=O)C1CC2Cn3c(nc4cc(C)c(C)cc43)C2N1C (stereo unspecified) | i | i | i | i | i | nt | nt | nt | nt
O=C(CSc1nc2ccccc2c(=O)n1CC1CCCO1)NCC1CCCO1 (stereo unspecified) | i | 8.2* | i | i | i | i | i | i | i
Fc1cccc(-c2cc3nc4c(c(N5CCC6(CC5)OCCO6)n3n2)CCCC4)c1 | i | 7.6* | i | i | i | i | i | i | i
CCOC(=O)C1=C(COC(=O)c2cc(Br)c(Br)s2)NC(=O)NC1C (stereo unspecified) | i | 9.8* | i | i | i | i | i | i | i
CN(Cc1ccc(F)cc1)C(=O)CNC(=O)C1CCCCC1 | i | i | i | i | i | nt | nt | nt | nt
CCN(C(=O)COC(=O)C1CCN(S(=O)(=O)c2cccs2)CC1)c1ccccc1 | i | i | i | i | i | nt | nt | nt | nt
O=C(Cn1cncn1)c1ccccc1 | i | i | i | i | i | nt | nt | nt | nt
CCOC(=O)c1sc(NS(=O)(=O)c2ccccc2Cl)nc1C | i | 12* | i | i | i | i | i | i | i
CCn1c(COc2ccccc2C)nnc1SCc1nc2ccccc2c(=O)[nH]1 | i | i | i | i | i | nt | nt | nt | nt
O=C(CCN1CCN(C/C=C/c2ccccc2)CC1)Nc1ccccc1 | i | i | i | i | i | nt | nt | nt | nt
O=S(=O)(CC(O)COc1ccc(Br)cc1)c1ccccc1 (stereo unspecified) | i | 9* | i | i | i | i | i | i | i
Cc1ccsc1/C=N/NC(=O)C(=O)NCC(C)C | i | i | i | i | i | nt | nt | nt | nt
C=CCSc1nc(O)c(C2OC(=O)c3c2ccc(OC)c3OC)c(=O)n1-c1ccccc1 (stereo unspecified) | i | 31* | i | i | i | i | i | i | i
CC(=O)c1cccc(S(=O)(=O)NC2CCCCCC2)c1 | i | i | i | i | i | nt | nt | nt | nt
Cc1cccc(N=C2NC(=O)/C(=C3/C(=O)N(C)c4ccccc43)S2)c1C | i | 7.3* | i | i | i | i | i | i | i
O=C(CSc1nc2scc(-c3ccccc3)c2c(=O)[nH]1)NCCc1ccccc1 | i | i | i | i | i | nt | nt | nt | nt
CCCN1CCN(C(=O)c2nn(-c3ccc(OC)cc3)c(=O)c3c2c2ccccc2n3C)CC1 | i | i | i | i | i | nt | nt | nt | nt
O=C(NCCCN1CCCC1)c1ccc2c(c1)N(Cc1ccccc1F)C(=O)c1ccccc1S2=O (stereo unspecified) | i | i | i | i | i | nt | nt | nt | nt
CCC1Nc2ncnc(N3CCCCC3)c2N(Cc2ccccc2)C1=O (stereo unspecified) | i | 7.5* | i | i | i | i | i | i | i
CCOC(=O)Cc1csc(NC(=O)c2cc3ccccc3o2)n1 | i | 6.8* | i | i | i | i | i | i | i
SMILES | RGS4 block | MrgX1 allo act | RGS4 pot | MrgX1 antag | MrgX1 agonist | MrgX1 PAM conf | HEK293 Ca flux | HEK293 Ca counter | HEK293 Ca cntr2
CCOCC(=O)Nc1ccc(S(=O)(=O)NCC2CCCO2)cc1 (stereo unspecified) | i | 11* | i | i | i | i | i | i | i
O=C(Cn1cnc([N+](=O)[O-])c1)NCCc1ccccc1 | i | i | i | i | i | nt | nt | nt | nt
c1cc2c(cc1-c1[nH]ncc1CN1C[C@H]3CC[C@H]1C3)OCO2 | i | i | i | i | i | nt | nt | nt | nt
Cn1c(=O)c2c(nc(CN3CCc4ccccc4C3)n2Cc2ccccc2F)n(C)c1=O | i | 25* | i | i | i | 38%* | i | i | i
COc1cccc(N2CCC(N3CCN(C)C(CCO)C3)CC2)c1 (stereo unspecified) | i | i | i | i | i | nt | nt | nt | nt
CCc1nc2ccccc2c(C(=O)NCc2ccccc2)c1C | i | 7* | i | i | i | i | i | i | i
O=C(Cc1c(F)cccc1Cl)Nc1nc2ccccc2s1 | i | 21* | i | i | i | i | i | i | i
O=C(Nc1ccc(S(=O)(=O)N2CCOCC2)cc1)C1CC1 | i | 15* | i | i | i | i | i | i | i
CC12CCC(C(=O)Nc3nc4ccccc4s3)(OC1=O)C2(C)C (stereo unspecified) | i | 29* | i | i | i | 2.1%* | i | i | i
Cc1cc(C)c(OCC(=O)Nc2ccccc2N2CCOCC2)c(C)c1 | i | 6.9* | i | i | i | i | i | i | i
O=C(Nc1nncs1)C12CC3CC(CC(Cl)(C3)C1)C2 | i | i | i | i | i | nt | nt | nt | nt
COc1ccccc1OCCNC(=O)C1CCCCC1 | i | i | i | i | i | nt | nt | nt | nt
CC1(C)Cc2c(c(-c3ccco3)nc3sc4c(NCCCO)ncnc4c23)CO1 | i | i | i | i | i | nt | nt | nt | nt
CCOC(=O)C1C(=O)NC(c2ccccc2)=NC1c1ccc(OC)cc1 (stereo unspecified) | i | 12* | i | i | i | i | i | i | i
O=S(=O)(c1ccccc1)N(CC(O)COc1ccccc1)c1ccccc1 (stereo unspecified) | i | 7.8* | i | i | i | i | i | i | i
